Measured values from PubChem BioAssay.
The source made the active and inactive calls. Unless noted, no stated cut-off is given here; in the data, active means inhibition above about 31%; inactive means the rest.

Key:
[1] = HUVEC growth inhibition – cell-based, human, primary screen (AID 575;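 active means viability at or below 30% in both replicate assays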;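 further: 100% = median of untreated cell wells with 0.1% DMSO on each plate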); conditions: HUVEC proliferation, CellTiter-Glo luminescence, 72 h; at 10 µM; stronger effect = lower value
Summary of the method: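 Test system: primary human umbilical vein endothelial cells; medium: endothelial basal medium with 2% FBS plus growth supplements; dosing: 10 µM compound only; times: 72 h treatment at 37 °C; signal: CTG luminescence; read-out: % viability relative to median vehicle-well signal on each plate; control set: vehicle and MePR control wells; plate: 384-well, collagen-coated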

[2] = growth inhibitors of H69AR lung tumor, primary screen, human, duplicate replicates (AID 580;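 active means viability at or under a set limit in both replicates, limit being median viability minus 3 SD, cut at about 48% in these data, passing the limit was not always enough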;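 further: 100% = mean luminescence of untreated wells and 0% = no signal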); conditions: H69AR lung tumor cells viability, ATP luminescence, 72 h; at 10 µM; stronger effect = lower value
[3] = reversal of MRP1-mediated doxorubicin resistance, pilot screen, H69AR cells, doxorubicin co-treatment (AID 601;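 active means viability loss from added drug above about 55%, and viability with drug at most 40%, in both replicates, limit read from the data, passing the limit was not always enough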); conditions: CellTiter-Glo, 72 h, at 10 µM; for differential viability (reversal): stronger effect = higher value
[4] = 384-well plate pilot, post-Golgi transport modulator project, inhibition of yeast transport mutant growth (AID 636); conditions: absorbance 615 nm, about 18 h, stronger effect = higher value
[5] = growth suppression of yeast trafficking mutant, preliminary HTS, modulators of trafficking downstream of Golgi apparatus project, 1536-format plate, OD 615 nm (AID 637; in the data active means inhibition above about 30%); conditions: yeast transport mutant growth, absorbance 615 nm, 18 h; stronger effect = higher value
[6] = H69AR cells + 2 uM doxorubicin, measured here: viability with 2 uM doxorubicin, stronger effect = lower value
[7] = H69AR cells, compound alone cytotoxicity

SMILES	viability [1]	viability [2]	differential viability (reversal) ([3]; H69AR cells + 2 uM doxorubicin)	viability [3, 6] [%]	viability [3, 7] [%]	inhibition [4]	inhibition [5]
O=C(NCCN1CCCCC1)c1ccc(=O)oc1	101% (inactive)	99.2% (inactive)	9.61% (inactive)	89.6	99.2	-8.03% (inactive)	-2.22% (inactive)
CC(C)OC(=O)CSc1nnc(-c2ccc(O)cc2)n1Cc1ccccc1	109% (inactive)	80.8% (inactive)	-4.22% (inactive)	85	80.8	-7.2% (inactive)	-2.22% (inactive)
N=c1ncn(CC(O)CN2CCOCC2)c2nc(N3CCOCC3)[nH]c12 (stereo not given)	92.6% (inactive)	98.6% (inactive)	12.4% (inactive)	86.2	98.6	0.4% (inactive)	-1.9% (inactive)
Cc1cnn(C(=S)NCc2ccco2)c1	70.2% (inactive)	84.5% (inactive)	-5.57% (inactive)	90.1	84.5	2.24% (inactive)	-4.92% (inactive)
Cc1onc(-c2c(Cl)cccc2Cl)c1C(=O)NCCN1CCOCC1	94.9% (inactive)	89.9% (inactive)	-8.8% (inactive)	98.7	89.9	-3.03% (inactive)	1.43% (inactive)
Cc1nn(Cc2ccccc2Cl)c(C)c1NC(=O)C1C2CCC(O2)C1C(=O)O (stereo not given)	93.8% (inactive)	90.9% (inactive)	3.11% (inactive)	87.8	90.9	-1.97% (inactive)	-7.14% (inactive)
COc1cccc(N2CCN(c3ncnc4c3[nH]c3ccc(F)cc34)CC2C)c1 (stereo not given)	2.17% (active)	3.55% (active)	-1.01% (inactive)	4.56	3.55	71% (active)	29.6% (inactive)
CCCCc1cc(=O)oc2c(CN3CCCC3)c(O)c(Cl)cc12	98.2% (inactive)	96.6% (inactive)	3.32% (inactive)	93.3	96.6	-3.16% (inactive)	3.33% (inactive)
CCc1c(C)nc(N)n2c(SCC(=O)N3CCCc4ccccc43)nnc12	107% (inactive)	100% (inactive)	11.3% (inactive)	89.1	100	-3.29% (inactive)	-0.32% (inactive)
O=C(Nc1nnc(C2CCCCC2)s1)c1cccs1	102% (inactive)	93.2% (inactive)	10.4% (inactive)	82.9	93.2	0% (inactive)	-3.81% (inactive)
